The results in this text go back to the EternaBench riboswitch data.

In general, apparent Kd refers to the concentration giving half-maximal binding under the conditions of the assay.

The data set relates to MS2 coat protein. In words: apparent Kd, MS2 coat protein; higher = weaker binding; RNA-MaP array. The procedure, abridged:
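On an Illumina sequencing chip, sequenced DNA templates served for transcription of the designed RNAs, which were then bound at room temperature by fluorescently labeled MS2 coat protein at 1.5 nM to 3 μM, with or without input ligand. Apparent Kd is the median of the fits to each cluster's binding curve. Only designs measured on at least 10 clusters were kept.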

Setting [1] is: designed as: OFF switch for flavin mononucleotide, no ligand.
[2] abbreviates: ligand present: flavin mononucleotide, designed as: OFF switch for flavin mononucleotide.
The mark [3] stands for this setting: designed as: ON switch for flavin mononucleotide, no ligand.
Setting [4] is: ligand present: flavin mononucleotide, designed as: ON switch for flavin mononucleotide.
[5] abbreviates: designed as: OFF switch for theophylline, no ligand.
[6] abbreviates: ligand present: theophylline, designed as: OFF switch for theophylline.
[7] abbreviates: designed as: ON switch for theophylline, no ligand.
The mark [8] stands for this setting: ligand present: theophylline, designed as: ON switch for theophylline.

Turning to “ACUCAGUCAGGAUAUAGAGCCGCACGAGAUCGUGACUCGAUCUAGAAGGGACAUGAGGAUCACCCAUGUUAAGA”, the “apparent Kd” value by setting is: under setting [1], 12.7 nM; under setting [2], 20.8 nM.
Turning to “CCACCAACAGGAUAUACGCUGAGGUUUUCUAACGGUCAUGUACAUGAGGAUCACCCAUGUAGAAGGGUUGUAGG”, the “apparent Kd” value runs as follows: under setting [1], 37 nM; under setting [2], 55.6 nM.
For “CGAAAUUCAGUAAGGAUAUUAGGAGGCUCUGCGGCUAAGAAGGUACAUGAGGAUCACCCAUGUGGCACCGCAUG”, the “apparent Kd” value was 7.65 nM under setting [1] and 7.82 nM under setting [2].
The corresponding values for “UGGGCGGAAGGAUAUACAUGAGGAUCACCCAUGUGUCUUUUGCUGAUGGGUGCAUAGUGUAGAAGGUCCAGUGU” are 93.7 nM and 38.8 nM.
The corresponding values for “ACAUACAUGAGGAUCACCCAUGUGGGAUCUUCCUCUAAAACUAAGGAUAUGUCAGUUGGUUAACUACAGAAGGUAGGUCGGAAC” are 313 nM and 306 nM.
Consider “AGUUUUCCUGAGAAGGUGGAGGUCUUUCAUUGCCAAGGAUAUCAGACAACAAUGUAGCCCAAACAUGAGGAUCACCCAUGUCUC”, for which the “apparent Kd” value reads like this: under setting [3], 70.7 nM; under setting [4], 42.1 nM.
With “GGUAUCGUAGGAUAUUAAUGUAGCCACAUGAGGAUCACCCAUGUAGUUCUAGUGGACCGUUAAGAAGGACGUGAUC”, the “apparent Kd” value is, setting by setting: under setting [1], 66.1 nM; under setting [2], 82.8 nM.
On the same counts, the results for “GACGUGGUGAAGAAGGGCUGACGUAACCGGUGAGCAGGAUAUUCGACUCAUUAAUACAUGAGGAUCACCCAUGUUCGGUAGCGC” are 24.8 nM and 68 nM.
On the same counts, the results for “GGAUGAAGGAAGGAUAUUACGCAGCAACGACCGUAAGAAGGUCCAACAUGAGGAUCACCCAUGUGGUGCUUACU” are 33.2 nM and 159 nM.
On to “CAGCAACAAUUGGAUACCAGCCAUUACAGGUAUCAUUAUAACAUGAGGAUCACCCAUGUAGGCCCUUGGCAGCCAUUGGUGUAAG”, for which the “apparent Kd” value came to 39.1 nM under setting [5] and 106 nM under setting [6].
As to “CCUGCAGGUCAGGAUAUCAUAUCUGGCUAACUAUGAGAAGGGACAACAUGAGGAUCACCCAUGUGGUGAUAACA”, the “apparent Kd” value is, setting by setting: under setting [1], 666 nM; under setting [2], 509 nM.
On the same counts, the results for “AGGCCCUCACAUGAGGAUCACCCAUGUACGUACGCAGGUGGAAGAAGGCCGGUACAACCUAAUCCGGAGGAUAUUCGAAUUAAC” are 372 nM and 199 nM.
Consider “AACAUACAUGAGGAUCACCCAUGUCAAGAGAUGAAAGGAUAUAACUCUAUCAGGGUAAAGUAAGAAGGUUCGACUA”, for which the “apparent Kd” value by setting is: under setting [3], 23.5 nM; under setting [4], 20.1 nM.
Turning to “GAACAACAUGAGGAUCACCCAUGUCAGGAUACCAGUCGAAAGUCAGACCCUUGGCAGCCUAUCACUCAGCAAAUAGAUAGUACAA”, the “apparent Kd” value amounted to 15.2 nM under setting [7] and 13.7 nM under setting [8].
Take “GUCAGGCAACAGAAGGGAGGAUAUAACCGACAUGAGGAUCACCCAUGUGUAAAAGAAACAGUCGCUCAGGAUAUGUUCAACGUG”: the “apparent Kd” value is 15.9 nM under setting [3] and 9.36 nM under setting [4].
For the sequence “CUCGGAACAAUCGAUACCAGUUCUCAUGGAUUGCAGCAGUACAUGAGGAUCACCCAUGUAAACCCUUGGCAGCGAAGAACAAGAC”, the “apparent Kd” value reads like this: under setting [5], 32.7 nM; under setting [6], 55.3 nM.
Regarding “UAGCGUUCCUCAGGAUAUCCUUAAGUGGACAUGAGGAUCACCCAUGUGUGAUUCUGGGUGUUAUGGGAGAAGGGAGGGUGAUGA”, the “apparent Kd” value came to 300 nM under setting [1] and 47.5 nM under setting [2].
On to “GACCUGUUAGGAUAUCGAAGGAGUCAAUACCAAGUGAGACACGAGAAGGAACAUGAGGAUCACCCAUGUGAACC”, for which the “apparent Kd” value by setting is: under setting [1], 11.4 nM; under setting [2], 15.7 nM.
On the same counts, the results for “GUCAUUCAAGUGAGGAUAUCUGCGAUGCCGAAAGGAGAGAAGGCACAUGAGGAUCACCCAUGUGGUGUUUAUAU” are 34.5 nM and 57.4 nM.
The corresponding values for “AGUGGGUUUCAGGAUAUAAUAUUAUCAACCAUAUUAGAAGGGAAUACAUGAGGAUCACCCAUGUUGAGUAUACG” are 11.7 nM and 9.38 nM.
Turning to “CGAGGACAUGAGGAUCACCCAUGUGACCGUGCCAAAGGAUAUCACAGGAAAUAAUACAGUUGAGAAGGUUGAUCGG”, the “apparent Kd” value is 47.1 nM under setting [3] and 17.6 nM under setting [4].
“AUCGGCAGAAAAGAUACCAGAGUAAUACACAACAUGAGGAUCACCCAUGUACGGACAAUCCUCCCUUGGCAGCUUGUAACAGUAU”: the “apparent Kd” value under setting [7] stood at 47.8 nM and the “apparent Kd” value under setting [8] stood at 26.9 nM.
Take “AGGUAGCGAGACUUACAUGAGGAUCACCCAUGUACCACGCGGAAGGAUAUAACGGCAGGCUUUGCUUAGAAGGUCCGCGGUACU”: the “apparent Kd” value under setting [1] is 26.9 nM and the “apparent Kd” value under setting [2] was 20.4 nM.
Consider “ACUGUACUGGGAGGAUAUGGAGAGUUACCGUAAAUAAUCUACUAGACAUGAGGAUCACCCAUGUUCCAGAAGGCCCCAUGGACC”, for which the “apparent Kd” value under setting [3] was found to be 14.9 nM and the “apparent Kd” value under setting [4] is 10.4 nM.
With “CUUCCACGAGGAUAUCCGUUAACGGACAUGAGGAUCACCCAUGUUAUCCUCACGUCAGCAGGAGAAGGCGUCUCAU”, the “apparent Kd” value is, setting by setting: under setting [1], 22.5 nM; under setting [2], 33 nM.
As to “ACGAUGAUAGAAGGAUAUAGGCCGAACAUGAGGGACAUGAGGAUCACCCAUGUGACAGUCGGACCCUAGAAGGUCUCGAUACUC”, the “apparent Kd” value under setting [1] turned out to be 21.2 nM and the “apparent Kd” value under setting [2] turned out to be 15.1 nM.
Consider “CGGCCACAUGAGGAUCACCCAUGUAGUUCGUCUAAAGGAUAUCCAGGUGGGUGACUCCAAGGAGAAGGUUAGGACG”, for which the “apparent Kd” value by setting is: under setting [3], 54.7 nM; under setting [4], 39.3 nM.
On the same counts, the results for “AAAUUAACGAAGAAGGCCUGACGACAUGACUACAUGAGGAUCACCCAUGUUGCAGCACAAUAUAAGGAGGAUAUUCGACAAGCU” are 10.2 nM and 6.86 nM.
Take “UUGUCACAUGAGGAUCACCCAUGUAAGAGAUUCCAAGGAUAUAUUAUCGGGUAAAAUGAAAUAGAAGGUGGUCAGA”: the “apparent Kd” value under setting [3] amounted to 90.3 nM and the “apparent Kd” value under setting [4] stood at 65.6 nM.
On to “CGGAAUUCAGGAUAUGGCAUAUCCUACAUGAGGAUCACCCAUGUAUGACCCGUGUGCCGGCCAGAAGGGAACGCUG”, for which the “apparent Kd” value reads like this: under setting [1], 10.8 nM; under setting [2], 12 nM.
On the same counts, the results for “UGCCCACAGGAGAAGGUGGCUCAACCAGAGCGCCAAGGAUAUCCGGAGUUACUCCUCACUACAUGAGGAUCACCCAUGUUUCAU” are 71.5 nM and 54.6 nM.
As to “CCAGGACAUGAGGAUCACCCAUGUCAACAUCAAAUAAGCGCGUAGGAUAUCAAUACUGAAAGCUUUGAGAAGGACGAGAGGGUA”, the “apparent Kd” value by setting is: under setting [3], 22.8 nM; under setting [4], 17.8 nM.
On the same counts, the results for “GUGCCACAUGAGGAUCACCCAUGUUUGGCAAGCAAAGGAUAUGGAAUGAUGGCUCGCAGCCCAGAAGGUUGUUGUG” are 4.52 nM and 4.76 nM.
For “GCAAGGGUGCGAGGAUAUAUUAGAGUCUCUGGAAUAGAAGGCGCAAACAGUGUACAUGAGGAUCACCCAUGUGUAUAUACUGCU”, the “apparent Kd” value is, setting by setting: under setting [1], 11 nM; under setting [2], 10.2 nM.
The corresponding values for “UUACGGGAAGGAUAUCAUUGAAGGUACAUGAGGAUCACCCAUGUCUGAUGCGCAUCGCCGUGAGAAGGUCCUGCUU” are 38.2 nM and 14.9 nM.
On the same counts, the results for “AUCAUGUUAGGAUAUACAAUGUAACGAUCAUUCUUGUAUGCGUAGAAGGAACAUGAGGAUCACCCAUGUGGAAG” are 43 nM and 46.8 nM.
“CACAUGAGGAUCACCCAUGUGUGGUGGGUGGUGCAACAUUGUAAGGAUAUAAUGGACGUCGGCCCUUAGAAGGUACAUUGUACG”: the “apparent Kd” value under setting [1] was 139 nM and the “apparent Kd” value under setting [2] was determined as 110 nM.
As to “UCCCAUAUAGUAGGAUAUCUGCUACAUGAGGAUCACCCAUGUCAUAUUUUUUACCAGUCUUAGAUAGAGAAGGACUGUGGACCU”, the “apparent Kd” value reads like this: under setting [3], 590 nM; under setting [4], 373 nM.
On the same counts, the results for “CCUCUCUUCCAGAAGGCUAUCCUAGCAUACGAUAGAGGAUAUGGACCACAAUACGGGUAGAGACACAUGAGGAUCACCCAUGUU” are 72.4 nM and 185 nM.
On the same counts, the results for “GAGGCUCAUAUGUAGGAUAUUCAAGGAGCUACAUGAGGAUCACCCAUGUUCGGACGCCAAUUUUUGAAGAAGGACAAGACAGUGUU” are 54.6 nM and 16.2 nM.
The corresponding values for “CCUUCCUAGUGAGGAUAUCGGCUUGGACUCGAGCGAGAAGGCACCUAAUCGAAGAACUUUUAUCCACAUGAGGAUCACCCAUGU” are 11.8 nM and 11.1 nM.
Regarding “CUACAUGAGGAUCACCCAUGUGCCUCUGGUCAGGGUCACUACGAGGAUAUAAUAGUUUAGACGAGUUAGAAGGCGUAUGAGUUA”, the “apparent Kd” value worked out at 111 nM under setting [1] and 77.4 nM under setting [2].
As for “CCCUCUUUAUAGGAUAUGUAGACCAUGGGACAAACAGAAGGAUAGACAUGAGGAUCACCCAUGUGGGAAAACUU”, the “apparent Kd” value is 31.8 nM under setting [1] and 30.4 nM under setting [2].
As for “GCACACAUGAGUUAGGAUAUAUGUUGUGAGACAUGAGGAUCACCCAUGUGUGCAUUGCUUAUAAUAUAGAAGGAACCCAGGUCGGC”, the “apparent Kd” value is 25.5 nM under setting [3] and 17.1 nM under setting [4].
On the same counts, the results for “CUCGAAUUAUCAGGAUAUCCACAAUUCGAAGAAGGAGAAGGGAUGGCAGGGCUAACAUGGAACAUGAGGAUCACCCAUGUGCAA” are 11.2 nM and 9.94 nM.
“GAUCGACAUGAGGAUCACCCAUGUGAGGAUAUACCGCGGACUCCGUCUGCAUGUUAGGGUAGAAGGCACCGAGC”: the “apparent Kd” value reads like this: under setting [1], 14.1 nM; under setting [2], 13.1 nM.
With “CAAUGGGAACCAUAUGUUUACAUGAGGAUCACCCAUGUUACAUAGGAUAUCUCGGUUGGGUUCGUAGAGAAGGAUGUAGAGUAG”, the “apparent Kd” value under setting [1] came to 5.28 nM and the “apparent Kd” value under setting [2] is 5.3 nM.
In the case of “AAAAUACAUGAGGAUCACCCAUGUCGCAAAUGCAUAGGAUAUGAUGAUGCUAAACACGCAUCAGAAGGAUGUAGAA”, the “apparent Kd” value is 10.9 nM under setting [3] and 9.52 nM under setting [4].
